Data as given in article PMC4456214 (Molecular cancer therapeutics, 2015).
“And” between values parts separate entries of the source, which are not always exact repeats. Equal entries are not always repeated.

Tests used:
Hsp70-Bag3 interaction = Hsp70-Bag3 interaction (Homo sapiens, UniProt P0DMV8); assay: Co-immunoprecipitation of Hsp70 from HeLa cells, blotted for Bag3; format: cell-based; settings: 50 μM
Outline: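 HeLa extracts in M-PER lysis buffer at 5 mg total protein per mL. 500 μL samples took rabbit polyclonal anti-Hsp70 or goat IgG control, plus 1% DMSO or test compound at 50 μM final (5 mM stock). Rotated overnight at 4 °C, then 4 h on protein A/G Sepharose. Washed in PBS pH 7.4, eluted in SDS dye, run on 4–15% Tris-Tricine gel, immunoblotted for Hsp70 and Bag3 with chemiluminescence detection. Triplicate, quantification averaged.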

HeLa xenograft = HeLa xenograft model; format: in vivo; settings: 3 mg/kg, nude mice
Outline: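 One million HeLa cells in Matrigel were injected subcutaneously on both flanks of 6-week-old NCR nude mice. Once tumours were established, test compound at 3 mg/kg or 1:1 PBS:DMSO vehicle was given intraperitoneally on days 2, 4 and 6 (n=5 mice, 10 tumours per group). Tumours were measured by caliper every other day and mean volumes plotted with SEM.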

OPM2 = assay: Luciferase viability assay, multiple myeloma line OPM2; format: cell-based, Human; settings: 72 hours
Outline: (§1)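 Myeloma cells stably transduced with firefly luciferase were exposed to test compound at 11 concentrations between 30 nM and 30 uM for 72 h. Luciferin substrate was then added and bioluminescence read. Signal was normalised to mock-treated wells (100%) and no-cell wells (0%). IC50 came from fitted dose-response curves.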

MCF7 xenografts = assay: MCF7 xenograft model; format: in vivo, nude mice
Outline: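 One million MCF7 cells in Matrigel went subcutaneously on both flanks of 6-week-old NCR nude mice. After tumours reached 100 mm3, test compound at 3 mg/kg or 1:1 PBS:DMSO vehicle was given intraperitoneally on days 0, 2 and 4 (n=5 mice, 10 tumours). Caliper measurements every other day, mean volume with SEM. Treated tumours from three animals were Western blotted for signalling proteins.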

Pharmacokinetics in mice = format: in vivo, NSG mice
Outline: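 NSG mice (three per group) received test compound at 0.3, 1 or 3 mg/kg intraperitoneally in 1:1 DMSO:PBS, dosed twice weekly for 2 weeks. After the final dose, tail-vein blood was taken at 1, 3, 8 and 24 h. Plasma levels were measured by LC-MS, and pharmacokinetic parameters including terminal half-life were calculated.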

HeLa = assay: MTT cell proliferation assay, HeLa; format: cell-based; settings: 72 hours
Outline: (§2)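 Cells were plated at 2000 per well (MEFs) or 5000 per well (HeLa, MCF7) and left to attach overnight. Test compound at various concentrations was added, final DMSO 1%, for 72 h at 5% CO2. After 3 PBS washes, fresh medium with MTT reagent was added for 4 h at 37 °C in the dark, then detergent buffer. Absorbance was read at 570 nm. At least two independent experiments, each in triplicate.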

OPM1 = assay: Luciferase viability assay, multiple myeloma line OPM1; format: cell-based, Human; settings: 72 hours
Outline: as §1

MCF7 = assay: MTT cell proliferation assay, MCF7; format: cell-based; settings: 72 hours
Outline: as §2

[1] = system: mouse embryonic fibroblasts (MEFs); assay: MTT cell proliferation assay in normal fibroblasts; format: cell-based; settings: read-out: EC50, MEFs, 72 hours
Outline: as §2

Animal toxicity study = format: in vivo, NSG mice
[2] = system: FoxM1, HuR, p21, p27 in MCF7 breast cancer cells; assay: Western blot of cancer signaling proteins in MCF7 cells; format: cell-based
Bag3 (Homo sapiens) = Bag3 (Homo sapiens) (UniProt O95817); settings: cited from earlier work
[3] = MCF7 xenograft tumors, Western blot

Hsp70-Bag3 interaction, sequence (P0DMV8 2-641 limits assumed): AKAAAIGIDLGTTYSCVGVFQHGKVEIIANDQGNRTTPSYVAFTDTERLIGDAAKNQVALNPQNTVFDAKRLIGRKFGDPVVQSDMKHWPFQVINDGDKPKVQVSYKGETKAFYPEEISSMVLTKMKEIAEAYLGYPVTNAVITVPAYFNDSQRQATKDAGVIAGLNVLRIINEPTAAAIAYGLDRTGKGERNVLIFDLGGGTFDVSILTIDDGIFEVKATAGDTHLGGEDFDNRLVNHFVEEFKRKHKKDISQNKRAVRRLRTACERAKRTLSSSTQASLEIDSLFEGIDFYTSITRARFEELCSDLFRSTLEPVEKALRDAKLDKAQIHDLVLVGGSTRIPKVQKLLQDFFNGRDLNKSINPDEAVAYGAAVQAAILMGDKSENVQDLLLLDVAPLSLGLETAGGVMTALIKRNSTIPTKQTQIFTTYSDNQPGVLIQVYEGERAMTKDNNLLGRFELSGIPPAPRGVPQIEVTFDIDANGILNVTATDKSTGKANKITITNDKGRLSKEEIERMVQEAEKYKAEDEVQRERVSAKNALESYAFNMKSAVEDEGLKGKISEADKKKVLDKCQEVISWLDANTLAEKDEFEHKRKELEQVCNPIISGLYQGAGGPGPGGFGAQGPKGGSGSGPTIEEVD
Hsp70, sequence (P0DMV8 2-641): as the sequence (P0DMV8 2-641 limits assumed) above
Bag3 (Homo sapiens), sequence (O95817 2-575): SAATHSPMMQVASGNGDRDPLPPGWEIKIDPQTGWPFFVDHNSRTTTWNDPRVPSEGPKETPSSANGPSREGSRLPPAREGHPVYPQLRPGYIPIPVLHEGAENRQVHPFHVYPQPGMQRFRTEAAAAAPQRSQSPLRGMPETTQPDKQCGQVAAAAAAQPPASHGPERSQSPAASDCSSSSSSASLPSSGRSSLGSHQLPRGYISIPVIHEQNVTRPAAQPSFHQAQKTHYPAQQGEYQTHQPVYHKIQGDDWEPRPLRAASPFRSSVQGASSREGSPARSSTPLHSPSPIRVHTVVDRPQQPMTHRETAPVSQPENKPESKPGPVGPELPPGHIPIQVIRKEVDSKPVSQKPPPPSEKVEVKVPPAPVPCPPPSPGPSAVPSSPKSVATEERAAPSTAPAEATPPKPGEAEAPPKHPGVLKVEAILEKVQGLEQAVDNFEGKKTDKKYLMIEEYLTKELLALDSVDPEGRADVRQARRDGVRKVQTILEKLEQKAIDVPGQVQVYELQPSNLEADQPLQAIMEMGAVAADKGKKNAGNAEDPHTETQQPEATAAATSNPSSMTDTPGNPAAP

YM-01 [reference compound]
reduction of Hsp70-Bag3 interaction (Hsp70-Bag3 interaction): ~ 60%

CCn1c(=O)/c(=C2\Sc3cc(Cl)ccc3N2C)s/c1=C\c1scc[n+]1Cc1ccccc1.[Cl-] [JG-98]
tumor growth, HeLa xenograft (HeLa xenograft): suppressed tumor growth | sensitivity of OPM2 (OPM2): relatively less sensitive | tumor growth, MCF7 xenograft (MCF7 xenografts; 3 mg/kg intraperitoneal on days 0, 2 and 4, nude mice): limited tumor growth until day 6 | HuR and FoxM1 in tumor samples (MCF7 xenografts; [3]): tended to be decreased | p21 in tumor samples (MCF7 xenografts; [3]): significantly elevated | level in plasma (Pharmacokinetics in mice; 3 mg/kg intraperitoneal, after 1 hour, NSG mice): ~ 70 nM | terminal half-life (Pharmacokinetics in mice; all three doses (0.3, 1, 3 mg/kg) intraperitoneal, NSG mice): approximately 20 hours | stability in animals (Pharmacokinetics in mice; compared with YM-01): more stable than YM-01 | oral bioavailability (Pharmacokinetics in mice; mice): not orally bioavailable | activity against HeLa (HeLa): sub-micromolar activity | sensitivity of OPM1 (OPM1): relatively less sensitive | activity against MCF7 (MCF7): sub-micromolar activity | EC50 [1]: 4.5 µM and ~4.5 µM | weight loss (Animal toxicity study; 0.3, 1, 3 mg/kg intraperitoneal twice a week for 2 weeks, NSG mice): < 10% | alanine aminotransferase and total bilirubin (Animal toxicity study; after the final dose, markers of liver function): in the normal range | blood urea nitrogen (BUN) and creatinine levels (Animal toxicity study; all three dosages, after the final dose, renal function): normal | tolerability (Animal toxicity study; mouse, in vivo, ip): well tolerated | levels of FoxM1 and HuR [2]: reduced | levels of the cell cycle inhibitors p27 and p21 [2]: increasing | reduction of Hsp70-Bag3 interaction (Hsp70-Bag3 interaction): ~ 60%

Hsp70 (from UniProt P0DMV8)
Kd (Bag3 (Homo sapiens)): 0.03 µM
